Compound activity from PubChem.
Sampled rows, rich in hits. Any-hit rate of the full collection: about 4.8%.
XBP1 UPR activ = activators of adaptive arm of unfolded protein response (XBP1). CHO-XBP1 luciferase reporter, IRE1-XBP1 UPR activation, luminescence; percent of tunicamycin response, DMSO as zero. activation, % at 20 µM. hit rate 0.33% among 330,000. AID 463104;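 active means versus positive control, 20 µM dose yields 30% or more activation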
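Material: CHO-XBP1 cells stably carrying IRE1-XBP1-driven luciferase reporter / Amount: 1000 cells per well / Compound: 20 µM, 1% DMSO / Times: 6 h treatment, 37 °C / Detection: luciferase luminescence / Measure: % activation of reporter signal versus tunicamycin and DMSO controls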
CHOP UPR activ = apoptotic UPR (CHOP) activation. CHO-CHOP luciferase reporter, luminescence; percent of tunicamycin response over DMSO baseline. activation, % at 10 µM. hit rate 0.34% among 330,000. AID 449763;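 active means at 10 µM dose, activation of 40% or more, normalized to positive control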
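Material: CHO-CHOP cells, stable luciferase reporter of PERK-eIF2a-CHOP signalling; quantity: 500 reporter cells seeded per well; buffer or medium: F12 medium containing 10% fetal bovine serum; compound: one dose, 10 µM in 0.5% DMSO; incubation: 6 h compound treatment, 37 °C; measured by: Steady-Glo luciferase luminescence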
Beta cell apopt = blocks beta cell apoptosis; hit rate 0.8% among 300,000; AID 435005; protection from apoptosis, % (concentration not given with the values); INS-1E cytokine-induced death, ATP luminescence, 48 h; percent of positive-control rescue, neutral wells zero;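 active means Every replicate reaches about 75%, or at least half do and their mean reaches it too, limit read from the data; inconclusive means At least half of replicates reach the limit but their mean does not; inactive means Under half of replicates reach the limit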;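 further: higher means more ATP so stronger rescue from cytokine killing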
Mdm2-MdmX inh = disrupts the human Mdm2-MdmX interaction | O15151+Q00987 | SaOS-2 split-luciferase Mdm2/MdmX complementation, luminescence | inhibition, % at 8 µM | hit rate 3% among 330,000 | AID 485346;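 active means inhibition of at least 50% at 8 µM in the primary screen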
Target sequence (O15151 whole entry, looked up): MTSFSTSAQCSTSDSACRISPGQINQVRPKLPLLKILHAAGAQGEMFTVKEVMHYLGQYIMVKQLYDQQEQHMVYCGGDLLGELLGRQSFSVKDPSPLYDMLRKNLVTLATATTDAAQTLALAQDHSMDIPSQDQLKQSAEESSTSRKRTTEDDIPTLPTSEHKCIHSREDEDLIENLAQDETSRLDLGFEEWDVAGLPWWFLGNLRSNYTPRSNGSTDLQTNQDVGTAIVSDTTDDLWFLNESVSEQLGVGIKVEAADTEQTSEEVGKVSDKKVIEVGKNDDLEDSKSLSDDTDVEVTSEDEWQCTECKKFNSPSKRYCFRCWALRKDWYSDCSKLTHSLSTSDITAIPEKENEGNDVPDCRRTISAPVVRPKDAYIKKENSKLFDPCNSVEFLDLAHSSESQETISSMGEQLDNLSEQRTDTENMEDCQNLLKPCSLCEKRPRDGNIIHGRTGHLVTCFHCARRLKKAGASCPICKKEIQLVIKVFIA
Target sequence (Q00987 whole entry, looked up): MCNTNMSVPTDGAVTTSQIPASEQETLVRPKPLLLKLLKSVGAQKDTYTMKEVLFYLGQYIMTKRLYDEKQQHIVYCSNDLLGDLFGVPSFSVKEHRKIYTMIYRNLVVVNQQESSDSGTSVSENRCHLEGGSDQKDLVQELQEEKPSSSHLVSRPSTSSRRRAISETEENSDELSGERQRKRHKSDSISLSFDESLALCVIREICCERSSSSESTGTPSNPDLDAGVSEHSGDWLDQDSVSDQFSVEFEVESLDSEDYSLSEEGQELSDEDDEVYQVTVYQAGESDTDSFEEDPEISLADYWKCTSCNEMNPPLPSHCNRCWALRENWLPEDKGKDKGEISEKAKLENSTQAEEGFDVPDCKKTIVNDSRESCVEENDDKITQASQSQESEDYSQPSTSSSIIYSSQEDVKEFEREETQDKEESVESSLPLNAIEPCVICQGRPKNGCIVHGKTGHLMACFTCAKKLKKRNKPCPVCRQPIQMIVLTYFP
SKKanGAS inh = blocks kanamycin growth of S. pyogenes SKKanGAS strain. inhibition, % at 7.5 µM. hit rate 1.3% among 300,000. BacTiter-Glo, 6 h. AID 1662;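 active means mean replicate score, as percent of positive control median, at least 50; inconclusive means mean below 50 but one replicate at or above 50; inactive means mean and every replicate below 50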;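 further: strain carries kanamycin resistance gene driven by streptokinase promoter and grows in 40 µg/ml kanamycin; loss of luminescence reflects streptokinase promoter inhibition or plain growth inhibition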
CSC inhib = cancer stem cell inhibition. hit rate 1.1% among 300,000. cancer stem cell-like cells viability, luminescence. inhibition, % at 7.5 µM; in the data active means inhibition above about 75%; inconclusive means no clear call, values can overlap the other calls; tested in HMLE shEcad cells
Mdm2 MdmX conf = human Mdm2/MdmX binding inhibition, confirmed. AID 489028. shares compounds with Mdm2-MdmX inh. hit rate 55% among 10,000. luminescent assay. inhibition, % at 8 µM; in the data active means inhibition above about 40%
FLuc counter = inhibits full-length luciferase, flagging false Mdm2/MdmX hits | hit rate 77% among 6,200 | SaOS-2 full-length luciferase counterscreen, luminescence | shares compounds with Mdm2-MdmX inh | inhibition, % at 8 µM;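 active means mean inhibition at 8 µM reaching about 37%, which flags the compound as non-specific, limit read from the data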;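 further: p53-null SaOS-2 cells with luciferase driven by a doxycycline-inducible promoter; compound on cells about two nights before reading with doxycycline added after day one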
A number is an active result; 0 = inactive; ? = inconclusive; - = no result shown.

SMILES	XBP1 UPR activ	CHOP UPR activ	Beta cell apopt	Mdm2-MdmX inh	SKKanGAS inh	CSC inhib	Mdm2 MdmX conf	FLuc counter
CCc1ccc2c(c1)C(=O)c1ccccc1C2=O	0	0	0	0	0	0	-	-
O=C(NC(=S)Nc1cccc2cccnc12)c1ccccc1	0	0	0	0	0	0	-	-
CC(=O)c1c(C(C)=O)c(C)n(-c2cccc([N+](=O)[O-])c2)c1C	0	0	0	0	0	0	-	-
O=C(c1ccco1)N1CCN(C(=O)C2CCCc3c2[nH]c2ccc(Cl)cc32)CC1 (stereo not drawn)	0	0	0	86	0	0	67	0
Cc1cccc2sc(NNC(=O)c3ccc(S(=O)(=O)N4CCc5ccccc5C4)cc3)nc12	0	0	92	83	59	103	82	76
COC(=O)c1[nH]c2c(c1C)C(=O)CC(c1cccc(OC)c1)C2 (stereo not drawn)	0	0	0	53.6	0	0	58.6	92.5
CCn1ncc(/C=N/N=C2\CCC3C4CCc5cc(O)ccc5C4CCC23C)c1C (stereo not drawn)	0	0	-	50.7	0	0	0	-
CC(C)CC(C)N1CCC(n2nccc2NC(=O)CCc2ccccc2)CC1 (stereo not drawn)	0	0	0	0	0	0	-	-
COc1ccc2oc(C(=O)OCC(=O)N(C)CC(=O)Nc3ccc(C)cc3)c(C)c2c1	0	0	0	0	0	0	-	-
Cc1nc2c(-c3ccc(F)cc3)c(C)nn2c(C)c1CCC(=O)N1CCN(c2ccccc2)CC1	0	0	0	0	0	0	-	-
COc1ccc(C2c3ccc4ccccc4c3Oc3ncn(CCN(C)C)c(=N)c32)cc1 (stereo not drawn)	0	0	0	91	0	0	43	64
COc1ccc(C(=O)c2cnc3ccccc3c2-c2ccccc2)cc1	0	0	0	57.0	0	0	0	-
CCOC(=O)N1CCN(S(=O)(=O)c2ccc(OCC)c(C)c2)CC1	0	0	0	0	0	0	-	-
CCOCCOC(=O)c1[nH]c2c(c1C)C(=O)CC(c1cccs1)C2 (stereo not drawn)	0	0	0	53.8	0	0	61.4	91.6
COc1ccc(/C=N/Nc2nnc(-c3ncc[nH]3)c3ccccc23)cc1	0	0	0	52.4	0	0	0	-
C=CCN(CC=C)C(=S)NC(=O)c1ccc(OC)cc1	0	0	0	0	0	0	-	-
O=C(NCc1ccco1)c1ccc(N2CCCCC2)c([N+](=O)[O-])c1	0	0	0	0	0	0	-	-
CC(c1ccccc1)N1C(=O)c2ccc(C(=O)Nc3ccccc3C(=O)O)cc2C1=O (stereo not drawn)	0	0	-	0	0	0	-	-
Cc1ccccc1-n1nnnc1Sc1nnnn1-c1ccccc1	0	0	0	98.0	-	0	82.8	54.1
Cc1cc(C)c(OCC(=O)Nc2nc(-c3ccccn3)cs2)c(C)c1	0	0	0	53	97	0	0	46
Cc1nc2c(sc3nc(N4CCOCC4)c4c(c32)CC(C)(C)OC4)c(-c2ccc(Cl)cc2)c1C(=O)O	0	0	0	64	0	0	0	-
COc1ccc(CCNC(=O)c2ccc3c(c2)OCCO3)cc1	0	0	0	0	0	0	-	-
COc1ccccc1N(C)S(=O)(=O)c1ccc(C(=O)Nc2cc(F)ccc2C)cc1	0	0	0	0	-	0	-	-
C=C1CCC[C@]2(C)C[C@H]3OC(=O)C(CNC(CC)CO)[C@H]3CC12 (stereo partly drawn)	0	0	0	0	0	0	-	-
CC1CN(C(=O)CCC(=O)NCCCN2CCN(Cc3ccccc3)CC2)c2cc(Cl)ccc2O1 (stereo not drawn)	0	0	0	0	0	0	-	-
SMILES	XBP1 UPR activ	CHOP UPR activ	Beta cell apopt	Mdm2-MdmX inh	SKKanGAS inh	CSC inhib	Mdm2 MdmX conf	FLuc counter
COc1ccc(NC(=S)N(CCCN2CCC(C)CC2)Cc2cccs2)cc1Cl	0	0	0	0	0	0	-	-
O=C(C1=C[C@@H](c2csc3ccccc23)C[C@@H](OCc2ccc(CO)cc2)O1)N1CCN(Cc2ccc3c(c2)OCO3)CC1	0	0	0	54	0	0	46	53
C/C(NC(=O)c1ccccc1F)=C1\C(=O)C[C@@H]2[C@H]1C2(C)C	0	0	0	0	0	0	-	-
Cc1ccc(C)c(NC(=S)NC(NC(=O)Cc2cccc3ccccc23)C(Cl)(Cl)Cl)c1 (stereo not drawn)	47.5	51.7	76.3	99.3	0	?	98.6	0
CN=c1scc(-c2ccccc2F)n1/N=C/c1ccc[nH]1	0	0	0	94.0	0	0	97.9	0
Cc1cc(C)n(CCC(=O)N/N=C/c2c(O)ccc3ccccc23)n1	0	0	93.5	72.9	0	0	78.2	51.9
CCCCn1c(SCC(=O)N2c3ccccc3Sc3ccccc32)nc2c1c(=O)n(C)c(=O)n2C	0	0	0	59.1	0	0	0	-
CCNC(=S)N/N=C/c1cn(Cc2ccccc2F)c2ccccc12	0	0	0	0	0	0	-	-
Cn1nnnc1Sc1ncnc2scc(-c3cccc(F)c3)c12	0	0	0	98	-	0	99	53
O=C(C[C@H]1C/C=C\CC[C@H](Cc2ccc(F)cc2)C(=O)OC[C@@H]2CCCN2C1=O)N[C@H](CO)Cc1ccccc1	0	0	0	0	-	0	-	-
NC(=O)c1ccc(NC(=O)COC(=O)/C=C/c2cn(-c3ccccc3)nc2-c2cccnc2)cc1	0	0	0	0	0	0	-	-
COc1ccc(CCN2C(=O)/C(=C\c3ccco3)SC2=S)cc1OC	0	0	-	74.6	0	-	46.9	78.6
CC(C)(C)C(=O)Cn1c(=N)n(Cc2ccccc2)c2ccccc21	0	0	0	0	0	0	-	-
COc1cc(NC(=O)C2CCCN(S(=O)(=O)c3ccc4c(c3)CCCN4C(C)=O)C2)cc(OC)c1 (stereo not drawn)	0	0	0	0	0	0	-	-
CN(C)c1ccc(/C=N/NC(=O)c2cc(-c3ccc4c(c3)OCO4)n[nH]2)cc1	0	0	-	52	0	0	54	65
COc1ccccc1NS(=O)(=O)c1ccc(-c2cnc(C3CC3)o2)cc1	0	0	0	70	0	0	64	81
COc1ccc(-c2csc3nc(-c4ccccc4OC)oc(=O)c23)cc1	0	0	0	59	-	0	0	-
O=C(/C=C/Nc1ccccc1Br)c1ccccn1	0	0	0	75.3	0	0	75.6	0
